Converted amounts (≈) assume the structure as drawn.
Assays:
[1] = Solubility in DMF at 1.5 mg sonicated for 45 mins followed by centrifugation for 45 mins by UV/Vis spectroscopy; assay type: physicochemical; settings: 0.75 h
Procedure, shortened: (§1)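 Solid compound (~1.5 mg) in the stated solvent was sonicated 45 min, then centrifuged at 1400g for 45 min. The supernatant concentration was read by UV/vis at 340 nm, using ε = 41500 M⁻¹ cm⁻¹ for the free phenols and 34500 M⁻¹ cm⁻¹ for the phosphate prodrugs (pH 7.0 values).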

HL-60 = assay: Cytotoxicity against human HL60 cells assessed as cell survival after 72 hrs by clonogenic assay; assay type: functional, cell-based; settings: HL-60, 72 h
Procedure, shortened: (§2)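 Cells were kept in RPMI 1640 with 10% heat-inactivated FBS at 37 °C and 6% CO₂. They were plated at 1000–5000 cells/well and exposed to 0–3 nM test agent for 72 h. Medium was then replaced and colonies grew for 7–10 days in total after plating. Colonies were fixed and stained with 0.2% crystal violet in 10% formalin/PBS, then counted. Surviving fraction = colonies in treated wells / colonies in control wells; IC₅₀ was taken from this.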

[2] = Prodrug activation assessed as enzyme-mediated compound dephosphorylation in presence of calf intestine alkaline phosphatase P7923 at pH 7.4 by HPLC; settings: cattle, isolated protein
[3] = Solubility in chloroform at 1.5 mg sonicated for 45 mins followed by centrifugation for 45 mins by UV/Vis spectroscopy; assay type: physicochemical; settings: 0.75 h; procedure, shortened: as §1
[4] = Solubility in water containing 5% DMF at 1.5 mg sonicated for 45 mins followed by centrifugation for 45 mins by UV/Vis spectroscopy; assay type: physicochemical; settings: 0.75 h
[5] = Solubility in dichloromethane at 1.5 mg sonicated for 45 mins followed by centrifugation for 45 mins by UV/Vis spectroscopy; assay type: physicochemical; settings: 0.75 h
[6] = Prodrug activation assessed as enzyme-mediated compound dephosphorylation in presence of bovine semen prostatic acid phosphatase P3147 at pH 7.4 by HPLC; settings: cattle, isolated protein
[7] = Solubility of the compound in 5% DMA and 95% buffer at pH 7 at 1.5 mg sonicated for 45 mins followed by centrifugation for 45 mins by UV/Vis spectroscopy; assay type: physicochemical
Procedure, shortened: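 For buffers with 5% or less DMA, a 50 mM stock of compound in DMA is diluted 20–100 times into pH 7.0 buffer. It is then sonicated for 45 min and centrifuged at 1400g for 45 min. Supernatant is quantified by UV/vis at 340 nm, with ε of 41500 (DC1–SR₂ compounds) or 34500 M⁻¹ cm⁻¹ (phosphate prodrugs).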

[8] = Solubility in water containing 5% DMA at 1.5 mg sonicated for 45 mins followed by centrifugation for 45 mins by UV/Vis spectroscopy; assay type: physicochemical; settings: 0.75 h
[9] = Cytotoxicity against human NAMALWA cells assessed as cell survival after 72 hrs by clonogenic assay; assay type: functional, cell-based; settings: NAMALVA; procedure, shortened: as §2
[10] = Solubility in methanol at 1.5 mg sonicated for 45 mins followed by centrifugation for 45 mins by UV/Vis spectroscopy; assay type: physicochemical; settings: 0.75 h; procedure, shortened: as §1
[11] = Prodrug conversion assessed as 1-[S]-(Chloromethyl)-5-hydroxy-3-{{5-[5-(3-methyldithiopropionyl)indol-2-yl-carbonyl amino]indole-2-yl}- carbonyl}-1,2-dihydro-3H-benz[e]indole formation in presence of bovine kidney alkaline phosphatase at pH 7.4; assay type: physicochemical; settings: cattle, isolated protein
[12] = Solubility in water containing 5% THF at 1.5 mg sonicated for 45 mins followed by centrifugation for 45 mins by UV/Vis spectroscopy; assay type: physicochemical; settings: 0.75 h
Ramos [13] = assay: Cytotoxicity against human Ramos cells assessed as cell survival after 72 hrs in presence of bovine alkaline phosphatase by clonogenic assay; assay type: functional, cell-based
Procedure, shortened: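 Clonogenic assay: cells in RPMI 1640 with 10% heat-inactivated FBS were plated at 1000–5000 cells/well. Test agent (0–3 nM) was combined with alkaline phosphatase from bovine liver, and cells were exposed for 72 h. Colonies then grew for 7–10 days after plating and were stained with 0.2% crystal violet in 10% formalin/PBS. Surviving fraction is relative to untreated control wells.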

[14] = Prodrug activation assessed as enzyme-mediated compound dephosphorylation in presence of rabbit intestine alkaline phosphatase P2256 at pH 7.4 by HPLC; settings: isolated protein
[15] = Prodrug activation assessed as enzyme-mediated compound dephosphorylation in presence of bovine intestinal mucosa alkaline phosphatase P7640 at pH 7.4 by HPLC; settings: cattle, isolated protein
[16] = Prodrug conversion assessed as 1-[S]-(Chloromethyl)-5-hydroxy-3-{{5-[5-(4-methyldithio-3,3- dimethyl butyryl)indol-2-yl-carbonyl amino]indole-2-yl}carbonyl}- 1,2-dihydro-3H-benz[e]indole formation in presence of porcine mucosa alkaline phosphatase at pH 7.4; assay type: physicochemical; settings: pig, isolated protein
[17] = Prodrug activation assessed as enzyme-mediated compound dephosphorylation in presence of canine intestine alkaline phosphatase P8639 at pH 7.4 by HPLC; settings: dog, isolated protein
[18] = Solubility in water containing 5% DMSO at 1.5 mg sonicated for 45 mins followed by centrifugation for 45 mins by UV/Vis spectroscopy; assay type: physicochemical; settings: 0.75 h
[19] = Solubility of the compound in 20% DMA and 80% buffer at pH 7 at 1.5 mg sonicated for 45 mins followed by centrifugation for 45 mins by UV/Vis spectroscopy; assay type: physicochemical
Procedure, shortened: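 About 1.5 mg of compound is sonicated for 45 min in pH 7.0 buffer containing 10% or 20% DMA, then centrifuged at 1400g for 45 min. Supernatant concentration is read by UV/vis at 340 nm. ε at pH 7.0 is 41500 M⁻¹ cm⁻¹ for DC1–SR₂ compounds and 34500 M⁻¹ cm⁻¹ for phosphate prodrugs.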

[20] = Solubility in water at 1.5 mg sonicated for 45 mins followed by centrifugation for 45 mins by UV/Vis spectroscopy; assay type: physicochemical; settings: 0.75 h; procedure, shortened: as §1
[21] = Prodrug activation assessed as enzyme-mediated compound dephosphorylation in presence of human placenta alkaline phosphatase from P3895 at pH 7.4 by HPLC; settings: isolated protein
Ramos [22] = assay: Cytotoxicity against human Ramos cells assessed as cell survival after 72 hrs by clonogenic assay; assay type: functional, cell-based; procedure, shortened: as §2
[23] = Solubility in ethyl acetate at 1.5 mg sonicated for 45 mins followed by centrifugation for 45 mins by UV/Vis spectroscopy; assay type: physicochemical; settings: 0.75 h; procedure, shortened: as §1
COLO 205 = assay: Cytotoxicity against human COLO205 cells assessed as cell survival after 72 hrs by clonogenic assay; assay type: functional, cell-based; settings: COLO 205, 72 h; procedure, shortened: as §2
[24] = Prodrug activation assessed as enzyme-mediated compound dephosphorylation in presence of calf intestine mucosa alkaline phosphatase P79390 at pH 7.4 by HPLC; settings: cattle, isolated protein
[25] = Solubility in water containing 5% dioxane at 1.5 mg sonicated for 45 mins followed by centrifugation for 45 mins by UV/Vis spectroscopy; assay type: physicochemical; settings: 0.75 h
[26] = Prodrug activation assessed as enzyme-mediated compound dephosphorylation in presence of bovine kidney alkaline phosphatase P4653 at pH 7.4 by HPLC; settings: cattle, isolated protein
[27] = Stability of the compound in 5 % DMA assessed as cyclopropyl ring formation incubated for 1 yr at room temperature at pH 7 by HPLC analysis; assay type: physicochemical; settings: buffer, pH 7, 8766 h
Procedure, shortened: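 Phosphate prodrug is stored for one year at room temperature in phosphate buffer containing 5% DMA at pH ~7. Conversion to the ring-closed cyclopropyl form is monitored by HPLC.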

[28] = Prodrug activation assessed as enzyme-mediated compound dephosphorylation in presence of wheat germ acid phosphatase Sigma P3627 at pH 7.4 by HPLC; settings: isolated protein

CSSCCC(=O)Nc1ccc2[nH]c(C(=O)Nc3ccc4[nH]c(C(=O)N5C[C@@H](CCl)c6c5cc(OP(=O)(O)O)c5ccccc65)cc4c3)cc2c1
solubility [1]: soluble
IC50 (HL-60): 1.8 nM
Drug metabolism [2]: Active
solubility [3]: Insoluble
solubility [4]: soluble
solubility [5]: Insoluble
Drug metabolism [6]: Active
solubility at 0.75 h [7]: 3000 µM (≈ 2290 µg/mL)
solubility [8]: soluble
IC50 [9]: 2.9 nM
solubility [10]: Insoluble
Drug metabolism [11]: Active
solubility [12]: soluble
IC50 (Ramos [13]): 0.08 nM
Drug metabolism [14]: Active
Drug metabolism [15]: Active
Drug metabolism [16]: Active
Drug metabolism [17]: Active
solubility [18]: soluble
solubility at 0.75 h [19]: > 6000 µM
solubility [20]: Insoluble
Drug metabolism [21]: Active
IC50 (Ramos [22]): 1.9 nM
solubility [23]: Insoluble
IC50 (COLO 205): > 3 nM
Drug metabolism [24]: Active
solubility [25]: soluble
Drug metabolism [26]: Active
Drug degradation [27]: 3%
Drug metabolism [28]: Active

CSSC(C)(C)CCC(=O)Nc1ccc2[nH]c(C(=O)Nc3ccc4[nH]c(C(=O)N5C[C@@H](CCl)c6c5cc(OP(=O)(O)O)c5ccccc65)cc4c3)cc2c1
solubility [1]: soluble
IC50 (HL-60): 1.9 nM
Drug metabolism [2]: Active
solubility [3]: Insoluble
solubility [4]: soluble
solubility [5]: Insoluble
Drug metabolism [6]: Active
solubility at 0.75 h [7]: 2900 µM (≈ 2340 µg/mL)
solubility [8]: soluble
IC50 [9]: 2.8 nM
solubility [10]: Insoluble
Drug metabolism [11]: Active
solubility [12]: soluble
IC50 (Ramos [13]): 0.09 nM
Drug metabolism [14]: Active
Drug metabolism [15]: Active
Drug metabolism [16]: Active
Drug metabolism [17]: Active
solubility [18]: soluble
solubility at 0.75 h [19]: > 6000 µM
solubility [20]: Insoluble
Drug metabolism [21]: Active
IC50 (Ramos [22]): 2 nM
solubility [23]: Insoluble
IC50 (COLO 205): > 3 nM
Drug metabolism [24]: Active
solubility [25]: soluble
Drug metabolism [26]: Active
Drug degradation [27]: 3%
Drug metabolism [28]: Active

Source: ChEMBL document CHEMBL2157989, “Synthesis and biological evaluation of antibody conjugates of phosphate prodrugs of cytotoxic DNA alkylators for the targeted treatment of cancer” (J Med Chem, 2012)
